ChEMBL document CHEMBL1811829, “Discovery of selective indole-based prostaglandin D₂ receptor antagonist” (Bioorg Med Chem, 2011)

What was measured:
[1] = target: Prostaglandin E2 receptor EP4 subtype (Mus musculus, UniProt P32240); experiment: Displacement of [3H]-PGE2 from mouse EP4 receptor expressed in CHO cells after 60 mins by liquid scintillation counting; format: cell-based
How it was run: (§1)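 Membranes from CHO cells stably expressing mEP1, mEP2, mEP3a, mEP4 or mFP were used. The radioligand was 2.5 nM [³H]PGE₂ for EP receptors and 2.5 nM [³H]PGF2α for FP. Buffer was 10 mM KH₂PO₄–KOH pH 6.0 with 1 mM EDTA, 10 mM MgCl₂ and 100 mM NaCl. Incubation was at room temperature, 20 min for mEP1 and 60 min for the others. Samples were filtered on GF/B, washed with phosphate/NaCl pH 6.0, dried 60 min at 60 °C and scintillation counted.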

[2] = target: T1, Prostaglandin D2 receptor (Mus musculus, UniProt P70263); experiment: Displacement of [3H]-PGD2 from mouse DP receptor expressed in CHO cells after 20 mins by liquid scintillation counting; format: cell-based
T1 sequence (P70263 whole entry): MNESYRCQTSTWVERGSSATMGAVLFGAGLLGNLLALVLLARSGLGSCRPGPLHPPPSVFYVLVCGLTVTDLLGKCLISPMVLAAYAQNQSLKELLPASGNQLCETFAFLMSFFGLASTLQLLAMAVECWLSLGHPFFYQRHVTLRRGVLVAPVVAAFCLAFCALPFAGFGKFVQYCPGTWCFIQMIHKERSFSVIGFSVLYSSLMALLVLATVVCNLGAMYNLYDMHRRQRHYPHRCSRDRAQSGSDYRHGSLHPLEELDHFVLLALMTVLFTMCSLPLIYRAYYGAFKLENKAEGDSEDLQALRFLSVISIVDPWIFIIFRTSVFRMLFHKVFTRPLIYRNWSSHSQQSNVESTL
How it was run: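 Membranes from CHO cells stably expressing mDP were incubated with 2.5 nM [³H]PGD₂ and compounds at various concentrations. Buffer was 25 mM HEPES–NaOH pH 7.4 with 1 mM EDTA, 5 mM MgCl₂ and 10 mM MnCl₂, for 20 min at room temperature. Samples were filtered on GF/B and washed with Tris–HCl pH 7.4, NaCl, 0.01% BSA. Filters were dried 60 min at 60 °C and read by scintillation counting. Nonspecific binding was set with excess unlabeled PGD₂.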

[3] = target: T2, Thromboxane A2 receptor (Homo sapiens, UniProt P21731); experiment: Displacement of [3H]-SQ29548 from human TP receptor expressed in CHO cells after 30 mins by liquid scintillation counting; format: cell-based
T2 sequence (P21731 whole entry): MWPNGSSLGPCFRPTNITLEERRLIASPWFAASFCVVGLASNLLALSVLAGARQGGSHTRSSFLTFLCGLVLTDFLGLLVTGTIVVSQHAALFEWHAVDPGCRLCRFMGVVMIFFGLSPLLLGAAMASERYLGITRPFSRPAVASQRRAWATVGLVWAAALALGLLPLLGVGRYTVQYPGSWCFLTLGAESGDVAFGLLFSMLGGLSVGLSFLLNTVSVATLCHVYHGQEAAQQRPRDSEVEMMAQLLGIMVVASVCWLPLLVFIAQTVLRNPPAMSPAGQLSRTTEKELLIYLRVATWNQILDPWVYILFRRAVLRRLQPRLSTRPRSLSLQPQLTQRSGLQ
How it was run: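 Membranes from CHO cells expressing hTP were incubated with 5.0 nM [³H]-SQ29548 and compounds at various concentrations. Buffer was 10 mM Tris–HCl pH 7.5 with 100 mM NaCl, for 30 min at room temperature. Samples were filtered on GF/B, washed with the same buffer, dried 60 min at 60 °C and scintillation counted. Nonspecific binding was set with excess unlabeled SQ29548.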

[4] = target: Prostaglandin E2 receptor EP2 subtype (Mus musculus, UniProt Q62053); experiment: Displacement of [3H]-PGE2 from mouse EP2 receptor expressed in CHO cells after 60 mins by liquid scintillation counting; format: cell-based; how it was run: as §1
[5] = target: T1, Prostaglandin D2 receptor; experiment: Antagonist activity at mouse DP receptor expressed in CHO cells assessed as inhibition of PGD2-induced cAMP accumulation after 10 mins by enzyme immunoassay in the presence of 0.1% BSA; format: functional, cell-based
How it was run: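 CHO cells stably expressing mDP were seeded at 1 × 10⁵ cells/well and grown 2 days. They were preincubated about 10 min at 37 °C in MEM with Diclofenac, then given assay medium (MEM, 0.1% BSA, 1 mM IBMX, Diclofenac). Test compound at various concentrations plus 10 nM PGD₂ was added for 10 min at 37 °C. The reaction was stopped with ice-cold 10% TCA and TCA was extracted. cAMP was measured by EIA. IC50 came from cAMP relative to the PGD₂-only maximum.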

[6] = target: T3, Prostaglandin E2 receptor EP3 subtype (Mus musculus, UniProt P30557); experiment: Displacement of [3H]-PGE2 from mouse EP3 receptor expressed in CHO cells after 60 mins by liquid scintillation counting; format: cell-based; how it was run: as §1
T3 sequence (P30557 whole entry): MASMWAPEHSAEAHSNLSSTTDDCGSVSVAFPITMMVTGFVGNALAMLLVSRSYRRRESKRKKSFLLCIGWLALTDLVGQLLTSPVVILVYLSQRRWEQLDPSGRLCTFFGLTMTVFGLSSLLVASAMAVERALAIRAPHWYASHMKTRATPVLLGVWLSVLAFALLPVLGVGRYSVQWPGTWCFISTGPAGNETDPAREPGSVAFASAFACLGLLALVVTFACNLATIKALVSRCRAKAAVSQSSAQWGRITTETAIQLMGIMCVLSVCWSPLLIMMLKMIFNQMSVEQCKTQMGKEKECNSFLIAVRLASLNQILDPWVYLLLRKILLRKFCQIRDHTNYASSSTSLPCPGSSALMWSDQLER

[7] = target: Prostaglandin F2-alpha receptor (Mus musculus, UniProt P43117); experiment: Displacement of [3H]-PGF2-alpha from mouse FP receptor expressed in CHO cells after 60 mins by liquid scintillation counting; format: cell-based; how it was run: as §1
[8] = target: T4, Prostaglandin E2 receptor EP1 subtype (Mus musculus, UniProt P35375); experiment: Displacement of [3H]-PGE2 from mouse EP1 receptor expressed in CHO cells after 20 mins by liquid scintillation counting; format: cell-based; how it was run: as §1
T4 sequence (P35375 whole entry): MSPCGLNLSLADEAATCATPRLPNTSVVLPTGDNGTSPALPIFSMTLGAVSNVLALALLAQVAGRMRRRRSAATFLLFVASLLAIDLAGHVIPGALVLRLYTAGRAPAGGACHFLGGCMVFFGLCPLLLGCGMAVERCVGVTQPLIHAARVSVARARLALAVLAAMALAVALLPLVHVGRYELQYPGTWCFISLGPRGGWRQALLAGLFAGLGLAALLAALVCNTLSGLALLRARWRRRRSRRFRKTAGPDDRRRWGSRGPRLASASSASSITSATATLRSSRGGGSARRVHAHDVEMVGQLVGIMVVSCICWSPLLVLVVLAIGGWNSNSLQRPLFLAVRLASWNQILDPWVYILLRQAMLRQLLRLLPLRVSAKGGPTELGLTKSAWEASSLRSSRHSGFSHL

[9] = target: Prostacyclin receptor (Homo sapiens, UniProt P43119); experiment: Displacement of [3H]-Iloprost from human IP receptor expressed in CHO cells after 30 mins by liquid scintillation counting; format: cell-based
How it was run: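 Membranes from CHO cells expressing hIP were incubated with 5.0 nM [³H]Iloprost and compounds at various concentrations. Buffer was 50 mM Tris–HCl pH 7.5 with 1 mM EDTA and 10 mM MgCl₂, for 30 min at room temperature. Samples were filtered on GF/B, washed with 10 mM Tris–HCl/100 mM NaCl pH 7.5, dried 60 min at 60 °C and scintillation counted.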

[10] = test system: Cavia porcellus; experiment: Inhibition of OVA-induced vascular permeability in guinea pig conjunctiva at 3 mg/kg, po administered 1 hr before antigen challenge measured after 30 mins; format: functional
How it was run: (§2)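 Male Hartley guinea pigs were sensitized i.p. with OVA (1 mg) plus inactivated Bordetella pertussis. Two weeks later they were challenged with topical OVA (1%, 20 µL/eye), followed at once by Evans blue (20 mg/kg iv). Compound was given orally 1 h before challenge. After 30 min, conjunctiva was removed and extracted in DMF at 37 °C. Dye was read at 620 nm against a standard curve.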

[11] = test system: Cavia porcellus; experiment: Inhibition of OVA-induced vascular permeability in guinea pig conjunctiva at 1 mg/kg, po administered 1 hr before antigen challenge measured after 30 mins; format: functional; how it was run: as §2

Prostaglandin F2-alpha receptor, sequence (P43117 whole entry): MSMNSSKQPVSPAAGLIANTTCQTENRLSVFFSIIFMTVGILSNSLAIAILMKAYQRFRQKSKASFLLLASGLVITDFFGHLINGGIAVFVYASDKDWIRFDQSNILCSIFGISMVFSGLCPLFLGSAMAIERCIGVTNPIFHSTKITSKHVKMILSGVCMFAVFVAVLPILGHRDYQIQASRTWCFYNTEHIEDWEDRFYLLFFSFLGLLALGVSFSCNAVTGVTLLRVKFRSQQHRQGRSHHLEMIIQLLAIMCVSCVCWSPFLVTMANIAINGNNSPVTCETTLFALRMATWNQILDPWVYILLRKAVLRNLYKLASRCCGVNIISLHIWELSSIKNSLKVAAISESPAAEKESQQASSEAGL
Prostaglandin E2 receptor EP2 subtype, sequence (Q62053 whole entry): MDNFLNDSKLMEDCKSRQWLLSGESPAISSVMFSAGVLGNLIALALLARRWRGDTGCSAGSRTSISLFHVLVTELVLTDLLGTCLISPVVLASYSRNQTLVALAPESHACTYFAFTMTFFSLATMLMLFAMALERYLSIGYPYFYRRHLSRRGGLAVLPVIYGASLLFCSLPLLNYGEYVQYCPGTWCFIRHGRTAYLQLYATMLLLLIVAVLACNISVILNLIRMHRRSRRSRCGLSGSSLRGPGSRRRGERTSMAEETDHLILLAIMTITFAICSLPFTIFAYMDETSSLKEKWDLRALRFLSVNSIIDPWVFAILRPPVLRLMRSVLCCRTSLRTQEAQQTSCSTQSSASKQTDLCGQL
Prostaglandin E2 receptor EP4 subtype, sequence (P32240 whole entry): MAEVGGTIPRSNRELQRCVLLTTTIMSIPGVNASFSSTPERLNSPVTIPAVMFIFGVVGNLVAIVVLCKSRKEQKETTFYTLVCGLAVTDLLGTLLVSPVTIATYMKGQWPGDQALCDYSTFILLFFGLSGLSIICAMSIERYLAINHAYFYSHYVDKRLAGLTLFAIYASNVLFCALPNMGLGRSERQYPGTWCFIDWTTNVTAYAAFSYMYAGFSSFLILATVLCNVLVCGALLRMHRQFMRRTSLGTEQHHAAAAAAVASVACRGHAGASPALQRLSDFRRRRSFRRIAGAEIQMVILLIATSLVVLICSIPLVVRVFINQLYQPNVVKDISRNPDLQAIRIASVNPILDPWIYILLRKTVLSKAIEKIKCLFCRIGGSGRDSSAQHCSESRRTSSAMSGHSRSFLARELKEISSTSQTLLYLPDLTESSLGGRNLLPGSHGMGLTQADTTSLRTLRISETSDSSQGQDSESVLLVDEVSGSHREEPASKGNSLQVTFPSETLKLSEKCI
Prostacyclin receptor, sequence (P43119 whole entry): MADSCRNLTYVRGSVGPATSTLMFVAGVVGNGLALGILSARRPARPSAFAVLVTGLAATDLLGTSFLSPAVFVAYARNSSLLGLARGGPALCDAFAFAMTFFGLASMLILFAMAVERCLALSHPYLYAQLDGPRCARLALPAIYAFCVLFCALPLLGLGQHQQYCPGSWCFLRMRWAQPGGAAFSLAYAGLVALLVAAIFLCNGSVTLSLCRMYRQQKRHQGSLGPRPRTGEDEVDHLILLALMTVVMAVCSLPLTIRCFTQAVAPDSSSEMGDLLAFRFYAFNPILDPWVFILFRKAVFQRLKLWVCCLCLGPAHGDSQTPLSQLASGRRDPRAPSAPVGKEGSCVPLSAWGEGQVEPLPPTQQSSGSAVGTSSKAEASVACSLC

| Ki [1] | Ki [2] | IC50 [3] | Ki [4] | IC50 [5] | Ki [6] | Ki [7] | Ki [8] | Ki [9] | Ki [3] | Compound | inhibition in vivo at 3 mg/kg [10] | inhibition in vivo at 1 mg/kg [11] |
| --- | --- | --- | --- | --- | --- | --- | --- | --- | --- | --- | --- | --- |
| 4.1 µM | 0.0052 µM | > 10 µM | 0.37 µM | 0.0016 µM | 3.2 µM | 1.2 µM | > 10 µM | 0.2 µM |  | Cc1c(CC(=O)O)c2cc(F)ccc2n1C(=O)c1ccc(OC[C@@H]2CN(C)c3ccccc3O2)cc1Cl | 52% |  |
| > 10 µM | 0.0044 µM |  | 0.6 µM | 0.0022 µM | > 10 µM |  | > 10 µM | 0.092 µM |  | Cc1c(CC(=O)O)c2ccccc2n1C(=O)c1ccc(OC[C@@H]2CN(C)c3ccccc3O2)cc1Cl | 48% |  |
| > 10 µM | 0.016 µM |  |  | 0.0024 µM |  | 3.1 µM |  | 0.037 µM | 0.26 µM | Cc1cc2c(CC(=O)O)cccc2n1C(=O)c1ccc(OC[C@@H]2CN(C)c3ccccc3O2)cc1 | 41% | 23% |
| 1.6 µM | 0.0048 µM | 7.6 µM | 2.7 µM | 0.0022 µM | 2.8 µM | 1.4 µM | > 10 µM | 2.2 µM |  | CCN1c2ccccc2C[C@@H]1COc1ccc(C(=O)n2c(C)c(CC(=O)O)c3ccccc32)c(C)c1 |  | 42% |
| > 10 µM | 0.0035 µM | > 10 µM | 0.5 µM | 0.0011 µM | 3.6 µM | 2.6 µM | 2.9 µM | 0.13 µM |  | Cc1cc(OC[C@@H]2CN(C)c3ccccc3O2)ccc1C(=O)n1c(C)c(CC(=O)O)c2ccccc21 | 29% |  |
